Reference: publication PMC3940261 (Integrative biology : quantitative biosciences from nano to …, 2014)

Columns and labels:
leucine aminopeptidase = conditions: in vitro; cited from earlier work
LTA4 hydrolase = conditions: in vitro; cited from earlier work
aminopeptidase N (CD 13) = conditions: in vitro; cited from earlier work
[1] = molecular target: purine-sensitive aminopeptidase (PuSA); conditions: in vitro; cited from earlier work
[2] = tested on: peptidase activity in U937 cells; experiment: Single-cell chemical cytometry of fluorescent reporter peptide degradation; type: cell-based, human; conditions: for most common fragment peak pattern: single U937 cells
[3] = tested on: peptidase activity in U937 cells; type: cell-based, human; conditions: ensemble lysates, commercial capillary electrophoresis system
Summary of the method: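 U937 cells were cultured long-term with the test compound (1, 2, 4, 8, 16 μM; DMSO ≤0.1%) or DMSO vehicle. A FAM-labelled reporter peptide (100 μM) and a carboxyfluorescein internal standard (20 μM) were loaded by pinocytosis for 10 min at 37 °C; hypotonic lysis set t = 0. Cells were held at 10⁶ cells/mL for 1 h at room temperature, then heat-lysed at 95 °C for 4 min. Supernatant was run on a bare 30-cm, 30-μm i.d. capillary, spiked with intact-substrate and K-FAM standards, and peaks were Gaussian-fitted.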

[4] = tested on: degradation of a fluorogenic reporter; conditions: 24 h exposure to media containing 1 μM Tosedostat; cited from earlier work
[5] = tested on: four common aminopeptidases; conditions: cited from earlier work

Compound | IC50 (leucine aminopeptidase) | IC50 (LTA4 hydrolase) | IC50 (aminopeptidase N (CD 13)) | IC50 [1] | peptidase activity in drug-treated cells relative to a vehicle control ([2]; at all doses (1, 2, 4, 8, 16 μM)) | most common fragment peak pattern ([2]; dose 1 μM) [peaks] | most common fragment peak pattern ([2]; dose 2 μM) [peaks] | most common fragment peak pattern ([2]; dose 4 μM) [peaks] | most common fragment peak pattern ([2]; dose 8 μM) [peaks] | number of fluorescent fragment peaks from drug-treated cells [3] | inhibition of degradation of a fluorogenic reporter [4] [%] | IC50 [5]
CC(C)C[C@@H](C(=O)N[C@H](C(=O)O)c1ccccc1)[C@H](O)C(=O)NO [active form of Tosedostat] | nanomolar range | nanomolar range | nanomolar range | nanomolar range | – | – | – | – | – | – | – | –
CC(C)C[C@@H](C(=O)N[C@H](C(=O)OC1CCCC1)c1ccccc1)[C@H](O)C(=O)NO [Tosedostat] | – | – | – | – | inhibited | 3 | 3 | 2 | 2 | ≤ 8 fluorescent fragment peaks | 50 | nanomolar-range
